How the values were obtained:
Type in all cases: functional
[1] = test system: TK-10; assay: Cytotoxicity against human TK10 cells assessed as cell growth at 10 uM after 48 hrs by SRB assay relative to untreated control; settings: TK-10, 48 h, read-out: Activity
In short: (§1)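 NCI-60 single-dose screen. Compounds were added to the cultures at 10 μM and incubated for 48 h. The end point was sulforhodamine B protein staining read spectrophotometrically. Growth is reported as percent of untreated control cells.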

[2] = test system: A549; assay: Cytotoxicity against human A549 cells assessed as cell growth at 10 uM after 48 hrs by SRB assay relative to untreated control; settings: A549, 48 h, read-out: Activity
In short: (§2)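 NCI-60 panel screen at a single concentration of 10 μM with 48 h incubation. Cell density measured by sulforhodamine B protein-binding dye and read spectrophotometrically. Growth expressed as percent of untreated control cells.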

[3] = test system: MDA-MB-468; assay: Cytotoxicity against human MDA-MB-468 cells assessed as cell growth at 10 uM after 48 hrs by SRB assay relative to untreated control; settings: MDA-MB-468, 48 h, read-out: Activity
In short: (§3)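 NCI-60 one-dose screen: each agent added at 10 µM, cultures incubated 48 h. Endpoint by sulforhodamine B protein-binding dye read spectrophotometrically; growth expressed as percent of untreated control cells.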

[4] = test system: RPMI-8226; assay: Cytotoxicity against human RPMI8226 cells assessed as cell growth at 10 uM after 48 hrs by SRB assay relative to untreated control; settings: RPMI-8226, 48 h, read-out: Activity; in short: as §3
[5] = test system: PC-3; assay: Cytotoxicity against human PC3 cells assessed as cell growth at 10 uM after 48 hrs by SRB assay relative to untreated control; settings: PC-3, 48 h, read-out: Activity; in short: as §3
[6] = test system: SR; assay: Cytotoxicity against human SR cells assessed as cell growth at 10 uM after 48 hrs by SRB assay relative to untreated control; settings: read-out: Activity; in short: as §1
[7] = test system: UACC-62; assay: Cytotoxicity against human UACC62 cells assessed as cell growth at 10 uM after 48 hrs by SRB assay relative to untreated control; settings: UACC-62, 48 h, read-out: Activity; in short: as §1
[8] = test system: U-251; assay: Cytotoxicity against human U251 cells assessed as cell growth at 10 uM after 48 hrs by SRB assay relative to untreated control; settings: U-251, 48 h, read-out: Activity; in short: as §1
[9] = test system: SF-295; assay: Cytotoxicity against human SF295 cells assessed as cell growth at 10 uM after 48 hrs by SRB assay relative to untreated control; settings: SF-295, 48 h, read-out: Activity; in short: as §3
[10] = test system: HL-60(TB); assay: Cytotoxicity against human HL-60(TB) cells assessed as cell growth at 10 uM after 48 hrs by SRB assay relative to untreated control; settings: HL-60, 48 h, read-out: Activity
In short: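 NCI-60 human tumour cell line panel; a single 10 µM concentration was added to the cultures and incubated 48 h. Endpoint was sulforhodamine B protein-binding dye read spectrophotometrically, with growth reported as percent of untreated control cells.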

[11] = test system: Malme-3M; assay: Cytotoxicity against human MALME-3M cells assessed as cell growth at 10 uM after 48 hrs by SRB assay relative to untreated control; settings: read-out: Activity; in short: as §2
[12] = test system: IGROV-1; assay: Cytotoxicity against human IGROV1 cells assessed as cell growth at 10 uM after 48 hrs by SRB assay relative to untreated control; settings: IGROV-1, 48 h, read-out: Activity; in short: as §2
[13] = test system: SW-620; assay: Cytotoxicity against human SW620 cells assessed as cell growth at 10 uM after 48 hrs by SRB assay relative to untreated control; settings: SW-620, 48 h, read-out: Activity; in short: as §1
[14] = test system: MOLT-4; assay: Cytotoxicity against human MOLT4 cells assessed as cell growth at 10 uM after 48 hrs by SRB assay relative to untreated control; settings: MOLT-4, 48 h, read-out: Activity; in short: as §3
[15] = test system: SF-268; assay: Cytotoxicity against human SF268 cells assessed as cell growth at 10 uM after 48 hrs by SRB assay relative to untreated control; settings: SF-268, 48 h, read-out: Activity; in short: as §3
[16] = test system: K562; assay: Cytotoxicity against human K562 cells assessed as cell growth at 10 uM after 48 hrs by SRB assay relative to untreated control; settings: K562, 48 h, read-out: Activity; in short: as §2
[17] = test system: LOX IMVI; assay: Cytotoxicity against human LOXIMVI cells assessed as cell growth at 10 uM after 48 hrs by SRB assay relative to untreated control; settings: read-out: Activity; in short: as §2
[18] = test system: MDA-MB-435; assay: Cytotoxicity against human MDA-MB-435 cells assessed as cell growth at 10 uM after 48 hrs by SRB assay relative to untreated control; settings: MDA-MB-435, 48 h, read-out: Activity; in short: as §3
[19] = test system: 786-0; assay: Cytotoxicity against human […] cells assessed as cell growth at 10 uM after 48 hrs by SRB assay relative to untreated control; settings: 786-0, 48 h, read-out: Activity; in short: as §2
[20] = test system: KM12; assay: Cytotoxicity against human KM12 cells assessed as cell growth at 10 uM after 48 hrs by SRB assay relative to untreated control; settings: KM12, 48 h, read-out: Activity; in short: as §2
[21] = test system: DU-145; assay: Cytotoxicity against human DU145 cells assessed as cell growth at 10 uM after 48 hrs by SRB assay relative to untreated control; settings: DU-145, 48 h, read-out: Activity; in short: as §2
[22] = test system: HCT-116; assay: Cytotoxicity against human HCT116 cells assessed as cell growth at 10 uM after 48 hrs by SRB assay relative to untreated control; settings: HCT-116, 48 h, read-out: Activity; in short: as §2
[23] = test system: SNB-75; assay: Cytotoxicity against human SNB75 cells assessed as cell growth at 10 uM after 48 hrs by SRB assay relative to untreated control; settings: SNB-75, 48 h, read-out: Activity; in short: as §1
[24] = test system: HOP-62; assay: Cytotoxicity against human HOP62 cells assessed as cell growth at 10 uM after 48 hrs by SRB assay relative to untreated control; settings: HOP-62, 48 h, read-out: Activity; in short: as §2
[25] = test system: MCF7; assay: Cytotoxicity against human MCF7 cells assessed as cell growth at 10 uM after 48 hrs by SRB assay relative to untreated control; settings: MCF7, 48 h, read-out: Activity; in short: as §2
[26] = test system: A498; assay: Cytotoxicity against human A498 cells assessed as cell growth at 10 uM after 48 hrs by SRB assay relative to untreated control; settings: A498, 48 h, read-out: Activity; in short: as §2
[27] = test system: NCI-H23; assay: Cytotoxicity against human NCI-H23 cells assessed as cell growth at 10 uM after 48 hrs by SRB assay relative to untreated control; settings: NCI-H23, 48 h, read-out: Activity; in short: as §3

## Cc1ccc(C2=Nc3nc4ccccn4c3C(=O)[C@H](Cc3ccccc3)N2)cc1
[1]
  growth at 10 µM: 135%
[2]
  growth at 10 µM: 94.9%
[3]
  growth at 10 µM: 84.5%
[4]
  growth at 10 µM: 107%
[5]
  growth at 10 µM: 80.7%
[6]
  growth at 10 µM: 89.7%
[7]
  growth at 10 µM: 93.2%
[8]
  growth at 10 µM: 99.3%
[9]
  growth at 10 µM: 84%
[10]
  growth at 10 µM: 116%
[11]
  growth at 10 µM: 99.9%
[12]
  growth at 10 µM: 89.1%
[13]
  growth at 10 µM: 102%
[14]
  growth at 10 µM: 92.8%
[15]
  growth at 10 µM: 97.4%
[16]
  growth at 10 µM: 87.9%
[17]
  growth at 10 µM: 85.8%
[18]
  growth at 10 µM: 46.8%
[19]
  growth at 10 µM: 106%
[20]
  growth at 10 µM: 92.9%
[21]
  growth at 10 µM: 117%
[22]
  growth at 10 µM: 94.3%
[23]
  growth at 10 µM: 80.2%
[24]
  growth at 10 µM: 75.9%
[25]
  growth at 10 µM: 76.2%
[26]
  growth at 10 µM: 101%
[27]
  growth at 10 µM: 82.5%

## Cc1ccccc1C1=Nc2nc3ccccn3c2C(=O)[C@H](Cc2ccccc2)N1
[1]
  growth at 10 µM: 138%
[2]
  growth at 10 µM: 91.7%
[3]
  growth at 10 µM: 104%
[4]
  growth at 10 µM: 98.4%
[5]
  growth at 10 µM: 89.4%
[6]
  growth at 10 µM: 122%
[7]
  growth at 10 µM: 103%
[8]
  growth at 10 µM: 100%
[9]
  growth at 10 µM: 96.5%
[10]
  growth at 10 µM: 125%
[11]
  growth at 10 µM: 109%
[12]
  growth at 10 µM: 108%
[13]
  growth at 10 µM: 103%
[14]
  growth at 10 µM: 111%
[15]
  growth at 10 µM: 104%
[16]
  growth at 10 µM: 113%
[17]
  growth at 10 µM: 91.7%
[18]
  growth at 10 µM: 98.8%
[19]
  growth at 10 µM: 101%
[20]
  growth at 10 µM: 108%
[21]
  growth at 10 µM: 113%
[22]
  growth at 10 µM: 86.9%
[23]
  growth at 10 µM: 70.8%
[24]
  growth at 10 µM: 93.4%
[25]
  growth at 10 µM: 84.9%
[26]
  growth at 10 µM: 98.2%
[27]
  growth at 10 µM: 95.3%

## O=C1c2c(nc3ccccn23)N=C(c2ccccc2)N2CCC[C@@H]12
[1]
  growth at 10 µM: 124%
[2]
  growth at 10 µM: 96.3%
[3]
  growth at 10 µM: 101%
[4]
  growth at 10 µM: 96.5%
[5]
  growth at 10 µM: 92.6%
[6]
  growth at 10 µM: 118%
[7]
  growth at 10 µM: 107%
[8]
  growth at 10 µM: 96.2%
[9]
  growth at 10 µM: 103%
[10]
  growth at 10 µM: 129%
[11]
  growth at 10 µM: 102%
[12]
  growth at 10 µM: 114%
[13]
  growth at 10 µM: 102%
[14]
  growth at 10 µM: 111%
[15]
  growth at 10 µM: 97.8%
[16]
  growth at 10 µM: 124%
[17]
  growth at 10 µM: 90.1%
[18]
  growth at 10 µM: 101%
[19]
  growth at 10 µM: 97.9%
[20]
  growth at 10 µM: 101%
[21]
  growth at 10 µM: 97%
[22]
  growth at 10 µM: 97.8%
[23]
  growth at 10 µM: 88.3%
[24]
  growth at 10 µM: 99.9%
[25]
  growth at 10 µM: 93%
[26]
  growth at 10 µM: 89.3%
[27]
  growth at 10 µM: 97.8%

## COc1ccc(C2=Nc3nc4ccccn4c3C(=O)[C@H](Cc3ccccc3)N2)cc1
[1]
  growth at 10 µM: 133%
[2]
  growth at 10 µM: 109%
[3]
  growth at 10 µM: 98.5%
[4]
  growth at 10 µM: 98.1%
[5]
  growth at 10 µM: 91.8%
[6]
  growth at 10 µM: 105%
[7]
  growth at 10 µM: 99.5%
[8]
  growth at 10 µM: 95.3%
[9]
  growth at 10 µM: 92.5%
[11]
  growth at 10 µM: 97.6%
[12]
  growth at 10 µM: 107%
[13]
  growth at 10 µM: 100%
[14]
  growth at 10 µM: 113%
[15]
  growth at 10 µM: 105%
[16]
  growth at 10 µM: 86%
[17]
  growth at 10 µM: 95.2%
[18]
  growth at 10 µM: 51.4%
[19]
  growth at 10 µM: 101%
[20]
  growth at 10 µM: 99.9%
[21]
  growth at 10 µM: 111%
[22]
  growth at 10 µM: 88%
[23]
  growth at 10 µM: 77.5%
[24]
  growth at 10 µM: 88.2%
[25]
  growth at 10 µM: 90.1%
[26]
  growth at 10 µM: 112%
[27]
  growth at 10 µM: 92%

## O=C1c2c(nc3ccccn23)NC(=O)N2CCC[C@@H]12
[1]
  growth at 10 µM: 99.6%
[2]
  growth at 10 µM: 98%
[3]
  growth at 10 µM: 93.5%
[4]
  growth at 10 µM: 103%
[5]
  growth at 10 µM: 93.8%
[6]
  growth at 10 µM: 126%
[7]
  growth at 10 µM: 104%
[8]
  growth at 10 µM: 95.8%
[9]
  growth at 10 µM: 100%
[11]
  growth at 10 µM: 93.1%
[12]
  growth at 10 µM: 109%
[13]
  growth at 10 µM: 106%
[14]
  growth at 10 µM: 120%
[15]
  growth at 10 µM: 100%
[17]
  growth at 10 µM: 92.8%
[18]
  growth at 10 µM: 94.9%
[19]
  growth at 10 µM: 98.6%
[20]
  growth at 10 µM: 105%
[21]
  growth at 10 µM: 100%
[22]
  growth at 10 µM: 89%
[23]
  growth at 10 µM: 96.5%
[24]
  growth at 10 µM: 97.1%
[25]
  growth at 10 µM: 99.9%
[26]
  growth at 10 µM: 88.5%
[27]
  growth at 10 µM: 98.5%

From ChEMBL document CHEMBL3124806, “Imidazopyridine-fused [1,3]-diazepinones: synthesis and antiproliferative activity” (Eur J Med Chem, 2014)
